In brackets after ≈: the same amount, converted by molar mass.

One assay relates to Bacillus subtilis. Description: Antibacterial activity against Bacillus subtilis after 24 hr by microdilution method. In kind it is functional. Put shortly:
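Bacteria grown 18 h, diluted in LB broth to 1 × 10^5 CFU/mL in 96-well microplates. Compounds in DMSO, 2-fold serial dilutions 512 to 0.5 μg/mL final, DMSO ≤5%. Incubated 37 °C for 24 h, growth checked by microscope. MIC = lowest concentration giving complete growth inhibition. DMSO negative control, kanamycin positive control, three repeats.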
(In broth dilution the organism is exposed to a series of concentrations in liquid medium.)

A further assay has as its system Fusarium graminearum. Description: Antifungal activity against Fusarium graminearum after 4 days by microdilution method. In kind it is functional. In a few lines:
(§1)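 Spores from 4-day-old cultures in PDB broth at 1 × 10^3 spores/mL, 96-well broth microdilution. Compounds in DMSO (final ≤5%), 2-fold serial dilutions 512–0.5 μg/mL. Incubated 28 °C, 4 days. DMSO negative control, nystatin positive control. Growth checked microscopically. MIC is the lowest concentration with complete inhibition. Experiments repeated three times.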

Another assay deals with Candida albicans. The assay can be described thus: Antifungal activity against Candida albicans after 4 days by microdilution method. In kind it is functional. In a few lines: as §1
For a further assay, the system named is Fusarium avenaceum. Description: Antifungal activity against Fusarium avenaceum after 4 days by microdilution method. In kind it is functional. In a few lines: as §1
Assay [1] relates to Radical scavenging activity. The assay can be described thus: Antioxidant activity assessed as DPPH radical scavenging activity at 2 mg/ml after 30 min by spectrophotometric analysis. The class given is functional. Put shortly:
(§2)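 DPPH stock diluted 1:20 in EtOH; 290 μL of this mixed with 10 μL sample, EtOH as negative control, vitamin C as positive control. Kept 30 min in dark, absorbance read at 517 nm. Scavenging % = [1 − (Ae − As)/Ac] × 100, where As is sample blank absorbance. Triplicate.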
For orientation: The DPPH test is a chemical assay of radical scavenging.

The subject of a further assay is Fusarium culmorum. The assay can be described thus: Antifungal activity against Fusarium culmorum after 4 days by microdilution method. In kind it is functional. In a few lines: as §1
A short description of assay [2]: Antioxidant activity assessed as ABTS radical scavenging activity at 1 mg/ml after 5 min by spectrophotometric analysis. The class given is functional. Put shortly:
(§3)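 ABTS radical cation made from ABTS (7 mM) and potassium persulfate (2.45 mM), held 16 h in dark at room temperature, then 350 μL diluted to 25 mL with aqueous 80% EtOH. Sample added to 250 μL working solution, kept 5 min in dark at room temperature, A734 read. Scavenging % = [1 − (Ae − As)/Ac] × 100 against solvent control, triplicate.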

In assay [3] the test system is Radical scavenging activity. Description: Antioxidant activity assessed as DPPH radical scavenging activity at 4 mg/ml after 30 min by spectrophotometric analysis. The class given is functional. In a few lines:
as §2

Assay [4] can be described thus: Antioxidant activity assessed as ABTS radical scavenging activity at 2 mg/ml after 5 min by spectrophotometric analysis. In kind it is functional. Put shortly: as §3
Assay [5] is described as follows: Antioxidant activity assessed as superoxide anion radical scavenging activity at 5 mg/ml after 5 min by spectrophotometric analysis. In kind it is functional. Put shortly: (§4)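 Superoxide made by non-enzymatic NADH–PMS system, detected by NBT reduction. 200 μL mix of 150 μM NBT and 234 μM NADH in 16 mM Tris-HCl pH 8.0, plus 10 μL sample. Reaction started with 100 μL of 30 μM PMS in the same buffer, 5 min at room temperature, A560 read. % = [1 − (Ae − As)/Ac] × 100, triplicate.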

The nature of assay [6]: Antioxidant activity assessed as ABTS radical scavenging activity at 0.16 mg/ml after 5 min by spectrophotometric analysis. In kind it is functional. Put shortly: as §3
Assay [7] concerns Radical scavenging activity. Description: Antioxidant activity assessed as DPPH radical scavenging activity at 0.8 mg/ml after 30 min by spectrophotometric analysis. The class given is functional. Put shortly: as §2
In the next assay the test system is Staphylococcus aureus. The assay can be described thus: Antibacterial activity against Staphylococcus aureus after 24 hr by microdilution method. In kind it is functional. In a few lines:
(§5)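 Bacteria from 18-h cultures in LB broth at 1 × 10^5 CFU/mL, 96-well broth microdilution. Compounds in DMSO (final ≤5%), 2-fold serial dilutions from 512 to 0.5 μg/mL. Incubated 37 °C for 24 h. DMSO-only negative control, kanamycin positive control. Growth read by microscope. MIC is the lowest concentration giving complete growth inhibition. Three repeats.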

Another assay has as its system Escherichia coli. Description: Antibacterial activity against Escherichia coli after 24 hr by microdilution method. The class given is functional. In a few lines: as §5
The next assay relates to Pyricularia oryzae. Description: Antifungal activity against Magnaporthe oryzae after 4 days by microdilution method. The class given is functional. In a few lines: as §1
Assay [8] is described as follows: Antioxidant activity assessed as ABTS radical scavenging activity at 0.5 mg/ml after 5 min by spectrophotometric analysis. The class given is functional. In a few lines: as §3
The nature of assay [9]: Antioxidant activity assessed as superoxide anion radical scavenging activity at 2 mg/ml after 5 min by spectrophotometric analysis. The class given is functional. In a few lines:
as §4

The next assay relates to Aspergillus niger. The assay can be described thus: Antifungal activity against Aspergillus niger after 4 days by microdilution method. In kind it is functional, organism-based. In a few lines: as §1
The next assay deals with Trichophyton verrucosum. Description: Antifungal activity against Trichophyton verrucosum after 4 days by microdilution method. In kind it is functional, organism-based. Put shortly:
as §1

The term MIC denotes the smallest concentration in the dilution series that meets the test's criterion for growth inhibition. Consider `COc1ccc(-c2cc(O)c(-c3ccc(OC)cc3)c(OC)c2OC)cc1`, for which the MIC amounted to 64 µg/mL (≈ 175 µM) against Bacillus subtilis; 16 µg/mL (≈ 43.7 µM) with Fusarium graminearum (96 h); 32 µg/mL (≈ 87.3 µM) with Candida albicans (96 h); 8 µg/mL (≈ 21.8 µM) against Fusarium avenaceum (96 h); 128 µg/mL (≈ 349 µM) against Fusarium culmorum (96 h). For the same compound, the Activity in assay [1] turned out to be 54.9%; in [2] it was 68.6%.
Consider `COc1ccc(-c2c(OC)c(O)c(-c3ccc(OC)cc3)c3scnc23)cc1`, for which the values for the Activity in assay [3] and in [4] were 14.3% and 28.4%, respectively.
With `C[C@@H]1NC(=O)[C@H](Cc2c[nH]c3ccccc23)NC1=O`, in [4], the Activity came to 54.6%.
For `O=C1O[C@H]([C@@H](O)CO)C(O)=C1O`, the Activity in assay [5] is 75.5%; in assay [6] it was 79.1%; in assay [7], 43.9%.
In the case of `NC[C@H]1O[C@H](O[C@H]2[C@H](O)[C@@H](O[C@H]3O[C@H](CO)[C@@H](O)[C@H](N)[C@H]3O)[C@H](N)C[C@@H]2N)[C@H](O)[C@@H](O)[C@@H]1O` [KANAMYCIN], the MIC in the assay on Staphylococcus aureus was 4 µg/mL (≈ 8.26 µM); in the assay on Bacillus subtilis it was 1 µg/mL (≈ 2.06 µM); in the assay on Escherichia coli, 1 µg/mL (≈ 2.06 µM).
Consider `CO[C@@H]1[C@@H](OC(N)=O)[C@@H](O)[C@H](Oc2ccc3c(O)c(NC(=O)c4ccc(O)c(CC=C(C)C)c4)c(=O)oc3c2C)OC1(C)C` [NOVOBIOCIN], for which the results for the MIC with Staphylococcus aureus, in the assay on Pyricularia oryzae (96 h) and against Bacillus subtilis were 64 µg/mL (≈ 104 µM), 16 µg/mL (≈ 26.1 µM) and 16 µg/mL (≈ 26.1 µM), respectively. Moreover, the Activity was found to be 78.2% in assay [8], 77.9% in [9] and 47.7% in assay [1].
In the case of NYSTATIN, the MIC with Pyricularia oryzae was 8 µg/mL; with Aspergillus niger, 8 µg/mL; against Fusarium graminearum, 4 µg/mL; in the assay on Candida albicans it was 4 µg/mL; against Fusarium avenaceum it was 1 µg/mL; against Fusarium culmorum, 1 µg/mL. For the same compound, it took 4 µg/mL to inhibit growth with Trichophyton verrucosum (MIC).
